Data set [1] deals with Leishmania donovani. As to the kind of experiment: Antileishmanial activity against amastigote stage of Leishmania donovani MHOM/IN/80/Dd8 infected in mouse J774.1 cells after 72 hrs by luciferase reporter gene assay. In kind it is functional, organism-based. The procedure, abridged: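 Intracellular L. donovani amastigotes growing inside macrophages were exposed to a concentration series. IC50 was obtained by nonlinear regression of the concentration-response curve with a four-parameter Hill equation. Values are mean ± S.D. of three independent experiments. Reference drugs were sodium stibogluconate and miltefosine.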
In general terms: Reporter assays use an easily measured gene product as a stand-in for the process of interest.

The nature of data set [2]: (§1) Cytotoxicity against African green monkey Vero cells assessed as cell viability after 72 hrs by MTT assay. In kind it is cell-based. Conditions: chlorocebus sabaeus, Vero cells. An outline of the steps: (§2)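 Vero cells were used, with viability read by MTT assay and podophyllotoxin as the reference cytotoxic drug. CC50 (50% maximum cytotoxic concentration) was estimated with a preformed template following Huber and Koella. Values are mean ± S.D. of three independent experiments.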
On the technique in general: Tetrazolium dyes change colour on reduction, which living cells bring about.

A short description of data set [3]: (§3) Selectivity index, ratio of CC50 for African green monkey Vero cells to IC50 for amastigote stage of Leishmania donovani MHOM/IN/80/Dd8. In kind it is functional. The procedure, abridged:
(§4)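 SI was calculated as CC50 on Vero cells (MTT viability) divided by IC50 on L. donovani intramacrophagic amastigotes. IC50 came from four-parameter Hill regression and CC50 from a Huber–Koella template. Both are means of three independent experiments.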

Data set [4] relates to Leishmania donovani. As to the kind of experiment: Ratio of Sodium stibogluconate IC50 to compound IC50 for amastigote stage of Leishmania donovani MHOM/IN/80/Dd8 infected in mouse J774.1 cells. In kind it is functional.
The subject of data set [5] is Leishmania donovani. The data set is described as follows: Ratio of Miltefosine IC50 to compound IC50 for amastigote stage of Leishmania donovani MHOM/IN/80/Dd8 infected in mouse J774.1 cells. In kind it is functional.
For data set [6], the system named is Vero. Described as §1. In kind it is cell-based. As to conditions: chlorocebus sabaeus, vero, 72 h. An outline of the steps:
as §2

In data set [7] the test system is Vero. The data set is described as §3. In kind it is functional. An outline of the steps:
as §4

[8] abbreviates: Leishmania donovani, MHOM/IN/80/Dd8, J774.1, 72 h.

Where only a bound is given, the exact number is not on record here.

Consider `COc1cc(/C=C2\CN(C(=O)c3cc(/C=C/C4C(C)=CCCC4(C)C)on3)C/C(=C\c3cc(OC)c(OC)c(OC)c3)C2=O)cc(OC)c1OC` (stereo unspecified), for which the IC50 in the data set on Leishmania donovani [1] (setting [8]) amounted to 4.7 µM. Also, the CC50 at 72 h in data set [2] came out at 25.3 µM. Further, the “Ratio CC50/IC50” value in data set [3] came to 5.38.

`COc1ccccc1/C=C1\CN(C(=O)c2cc(/C=C/C3C(C)=CCCC3(C)C)on2)C/C(=C\c2ccccc2OC)C1=O` (stereo unspecified) returned an IC50 in the data set on Leishmania donovani [1] (setting [8]) of over 20 µM.

Take `COc1cc(/C=C2\CN(C(=O)c3cc(/C=C/C4C(C)=CCCC4(C)C)on3)C/C(=C\c3ccc(OCc4ccccc4)c(OC)c3)C2=O)ccc1OCc1ccccc1` (stereo unspecified): half-maximal inhibition with Leishmania donovani [1] (setting [8]) (IC50) required 5.02 µM. Besides, the CC50 at 72 h in data set [2] was over 400 µM. Further, the “Ratio CC50/IC50” value in data set [3] is over 79.68. Further, the “Ratio IC50” value in the data set on Leishmania donovani [4] turned out to be 10; with Leishmania donovani [5] it was 1.6.

Consider `CCOc1cc(/C=C2\CN(C(=O)c3cc(/C=C/C4C(C)=CCCC4(C)C)on3)C/C(=C\c3ccc(O)c(OCC)c3)C2=O)ccc1O` (stereo unspecified), for which, in the data set with Leishmania donovani [1] (setting [8]), 6.1 µM corresponded to half-maximal inhibition (IC50). Besides, the 50% cytotoxic concentration (CC50) at 72 h in data set [2] was found to be 27.7 µM. In data set [3], the “Ratio CC50/IC50” value is 4.53.

The compound “SODIUM ANTIMONY GLUCONATE [listing 1 of 2 here]” came in with a half-inhibitory concentration (IC50) with Leishmania donovani [1] (j774.1) of 53.1 µM. For the same compound, in the data set with Vero [6], the CC50 was over 400 µM.

As for “SODIUM ANTIMONY GLUCONATE [listing 2 of 2 here]”, the Ratio CC50/IC50 in the data set with Vero [7] was over 7.53.

The compound `COc1cc(/C=C2\CN(C(=O)c3cc(/C=C/C4C(C)=CCCC4(C)C)on3)C/C(=C\c3ccc(O)c(OC)c3)C2=O)ccc1O` (stereo unspecified) registered a half-maximal inhibitory concentration (IC50) with Leishmania donovani [1] (setting [8]) of 1.83 µM. For the same compound, the CC50 at 72 h in data set [2] was 23.4 µM. Besides, the “Ratio CC50/IC50” value in data set [3] came to 12.81.

The compound `COc1ccc(/C=C2\CN(C(=O)c3cc(/C=C/C4C(C)=CCCC4(C)C)on3)C/C(=C\c3ccc(OC)c(OC)c3)C2=O)cc1OC` (stereo unspecified) yielded an IC50 in the data set with Leishmania donovani [1] (setting [8]) of 3.75 µM. The CC50 at 72 h in data set [2] is 45.8 µM. Further, the “Ratio CC50/IC50” value in data set [3] came out at 12.2.

Regarding `CCCCCCCCCCCCCCCCOP(=O)([O-])OCC[N+](C)(C)C` [MILTEFOSINE], half-maximal inhibition with Leishmania donovani [1] (setting [8]) (IC50) required 8.1 µM. Also, the “Ratio CC50/IC50” value in data set [3] stood at 6.52.

The compound `COc1ccc(/C=C2\CN(C(=O)c3cc(/C=C/C4C(C)=CCCC4(C)C)on3)C/C(=C\c3ccc(OC)cc3)C2=O)cc1` (stereo unspecified) registered an IC50 in the data set on Leishmania donovani [1] (setting [8]) of over 40 µM.

Turning to `CC1=CCCC(C)(C)C1/C=C/c1cc(C(=O)N2C/C(=C\c3ccc(Cl)cc3)C(=O)/C(=C/c3ccc(Cl)cc3)C2)no1` (stereo unspecified), the IC50 with Leishmania donovani [1] (setting [8]) was over 40 µM.

The compound `CC1=CCCC(C)(C)C1/C=C/c1cc(C(=O)N2C/C(=C\c3ccc(OCc4ccccc4)cc3)C(=O)/C(=C/c3ccc(OCc4ccccc4)cc3)C2)no1` (stereo unspecified) had an IC50 in the data set on Leishmania donovani [1] (setting [8]) of over 40 µM.

The term IC50 denotes the point on the concentration scale where inhibition reaches its midpoint. By CC50 is commonly meant the concentration at which the toxic effect on the cells reaches its halfway point.

The values above are taken from ChEMBL document CHEMBL3351977, “Chemotherapy of leishmaniasis part XIII: design and synthesis of novel heteroretinoid-bisbenzylidine ketone hybrids as antileishmanial agents” (Bioorg Med Chem Lett, 2015).
